Experimental data as given in ChEMBL document CHEMBL1125351, “Isobenzofurans as conformationally constrained miconazole analogues with improved antifungal potency” (1992).
Converted amounts (≈) assume the structure as drawn.

Assays:
Candida albicans [1] = test: Minimum inhibitory concentration against Candida albicans at a pH of 5.7 using SDB medium; format: functional
Summary of the method: (§1)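 Broth dilution in Sabouraud dextrose broth, pH 5.7. Compounds dissolved in DMSO or ethanol, serially diluted in medium, inoculated and incubated at 27 °C. Wells read visually at 48 h. MIC is the lowest concentration giving complete growth inhibition.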

Candida albicans [2] = test: Minimum inhibitory concentration against Candida albicans using eagles minimum essential medium (EMEM); format: functional
Summary of the method: (§2)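 Candida MICs in Eagle's minimum essential medium, pH 7.0. Compounds in DMSO or ethanol were serially diluted in medium, inoculated and incubated at 37 °C under CO₂. […] The summary value is the geometric mean of the MICs across strains.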

Candida albicans [3] = test: Minimum inhibitory concentration against Candida stellatoidea at a pH of 5.7 using SDB medium; format: functional; summary of the method: as §1
Candida = test: Compound is evaluated for geometric mean of MIC values of Candida species; format: functional; design: unit not given beside the values
Candida tropicalis [4] = test: Minimum inhibitory concentration against Candida tropicalis at a pH of 5.7 using SDB medium; format: functional; summary of the method: as §1
Candida tropicalis [5] = test: Minimum inhibitory concentration against Candida tropicalis using eagles minimum essential medium (EMEM); format: functional; summary of the method: as §2
Arthrodermataceae = test: Compound is evaluated for geometric mean of MIC values of dermatophytes; format: functional; design: unit not given beside the values
Summary of the method: (§3)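 Dermatophyte isolates tested by serial broth dilution in SDB, pH 5.7. Compound stocks in DMSO or ethanol, incubated at 27 °C, and growth read visually at 72 h. MIC is the lowest concentration with no visible growth. The summary value is the geometric mean of the MICs across the organisms.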

Epidermophyton floccosum = test: Minimum inhibitory concentration against Epidermophyton floccosum at a pH of 5.7 using SDB medium; format: functional; summary of the method: as §3
Microsporum canis = test: Minimum inhibitory concentration against Microsporum canis at a pH of 5.7 using SDB medium; format: functional; summary of the method: as §3
Trichophyton benhamiae = test: Minimum inhibitory concentration against Trichophyton mentagrophytes at a pH of 5.7 using SDB medium; format: functional, Arthroderma benhamiae; summary of the method: as §3
Trichophyton rubrum = test: Minimum inhibitory concentration against Trichophyton rubrum at a pH of 5.7 using SDB medium; format: functional; summary of the method: as §3
[6] = Geometric mean for the above three species of Candida, tested in EMEM medium; format: functional; summary of the method: as §2
Candida albicans [7] = test: Minimum inhibitory concentration against Candida stellatoidea using eagles minimum essential medium (EMEM); format: functional; summary of the method: as §2
Candida parapsilosis = test: Minimum inhibitory concentration against Candida parapsilosis at a pH of 5.7 using SDB medium; format: functional; conditions: Lodderomyces parapsilosis; summary of the method: as §1
Nannizzia gypsea = test: Minimum inhibitory concentration against Microsporum gypseum at a pH of 5.7 using SDB medium; format: functional; summary of the method: as §3
Cricetinae gen. sp. [8] = test: Inhibition of Vaginal Candida (C-60 strain) infection in Hamsters, estimated as Percent Area under curve at 0.05 % concentration after 4 days of administration; format: functional, Cricetulus griseus
Summary of the method: (§4)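 Hamster vaginal C. albicans infection (strains C43 or C60; 10 animals per compound). From day 5 post-infection, a cotton pellet holding 0.15 mL of 0.05% or 0.01% (w/w) compound in EtOH–PEG 400–glycerol (10:45:45) was inserted once daily for 4 or 8 days. Vaginal swabs were filtered and the filters cultured on SDA at 37 °C for 48 h. Read-out was the area under the % negative cultures versus time curve.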

Cricetinae gen. sp. [9] = test: Inhibition of Vaginal Candida (C-60 strain) infection in Hamsters, estimated as Percent Area under curve at 0.01 % concentration after 4 days of administration; format: functional, Cricetulus griseus; summary of the method: as §4
Cavia porcellus [10] = species on record: Cavia porcellus; test: Lession score which is determined as number of animals minus days to become negative; format: functional
Summary of the method: (§5)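 Guinea pigs (5 per compound) infected with T. mentagrophytes D24 by swabbing a homogenate onto shaven, abraded skin. From day 4 post-infection, 0.25% (w/v) compound in EtOH–PEG 400–glycerol (10:45:45) was rubbed in topically twice daily for 10 days. Hair samples were cultured on SDA at 27 °C for up to 16 days. Read-outs were the % negative cultures and the day each animal became culture-negative.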

Cavia porcellus [11] = test: In vivo inhibition of topical Trichophyton infection in Guinea Pig after drug administration; format: functional; summary of the method: as §5
Cavia porcellus [12] = test: In vivo inhibition of topical Trichophyton infection in Guinea Pig during drug administration; format: functional; summary of the method: as §5
Cricetinae gen. sp. [13] = test: Inhibition of Vaginal Candida (C-60 strain) infection in Hamsters, estimated as Percent Area under curve at 0.05 % concentration after 8 days of administration; format: functional, Cricetulus griseus; summary of the method: as §4

MIC (Candida albicans [1]) | MIC (Candida albicans [2]) | MIC (Candida albicans [3]) | MIC (Candida tropicalis [4]) | MIC (Candida tropicalis [5]) | MIC (Epidermophyton floccosum) | MIC (Microsporum canis) | MIC (Trichophyton benhamiae) | MIC (Trichophyton rubrum) | MIC (Candida albicans [7]) | MIC (Candida parapsilosis) | MIC (Nannizzia gypsea) | Structure (SMILES) | Geometric mean (Candida) | Geometric mean (Arthrodermataceae) | Geometric mean [6] | Inhibition (Cricetinae gen. sp. [8]) | Inhibition (Cricetinae gen. sp. [9]) | further results
64 µg/mL (≈ 232 µM) | 0.25 µg/mL (≈ 0.905 µM) | 64 µg/mL (≈ 232 µM) | 64 µg/mL (≈ 232 µM) | 0.125 µg/mL (≈ 0.452 µM) | < 0.031 µg/mL | 16 µg/mL (≈ 57.9 µM) | 16 µg/mL (≈ 57.9 µM) | 16 µg/mL (≈ 57.9 µM) | 0.25 µg/mL (≈ 0.905 µM) | 8 µg/mL (≈ 28.9 µM) | 64 µg/mL (≈ 232 µM) | c1ccc(C2(Cn3ccnc3)OCc3ccccc32)cc1 (stereo not given) | 48 | <5.2 | 0.2 |  |  | 
64 µg/mL (≈ 169 µM) | < 0.031 µg/mL | 64 µg/mL (≈ 169 µM) | 8 µg/mL (≈ 21.1 µM) | 1 µg/mL (≈ 2.63 µM) |  | 0.5 µg/mL (≈ 1.32 µM) | 0.5 µg/mL (≈ 1.32 µM) | 8 µg/mL (≈ 21.1 µM) | < 0.031 µg/mL | < 0.031 µg/mL |  | Clc1ccc(C2(Cn3ccnc3)OCc3ccc(Cl)cc32)c(Cl)c1 (stereo not given) | <15 | 1.3 | < 0.031 | 64% | 26% | 
 |  |  |  |  |  |  |  |  |  |  |  | Clc1ccccc1C(c1ccccc1)(c1ccccc1)n1ccnc1 [CLOTRIMAZOLE] |  |  |  |  |  | Lesion score (Cavia porcellus [10]): 5; Culture negative (Cavia porcellus [11]): 87%; Culture negative (Cavia porcellus [12]): 75%; Inhibition (Cricetinae gen. sp. [13]): 34%
> 64 µg/mL | < 0.031 µg/mL | > 64 µg/mL | 64 µg/mL (≈ 205 µM) | < 0.031 µg/mL |  | 2 µg/mL (≈ 6.4 µM) | 0.5 µg/mL (≈ 1.6 µM) | 16 µg/mL (≈ 51.2 µM) | < 0.031 µg/mL | 0.25 µg/mL (≈ 0.8 µM) |  | Fc1ccc(C2(Cn3ccnc3)OCc3ccccc32)c(F)c1 (stereo not given) | 48 | 2.5 | < 0.02 | 88% | 69% | 
32 µg/mL (≈ 92.7 µM) | < 0.031 µg/mL | 32 µg/mL (≈ 92.7 µM) | 32 µg/mL (≈ 92.7 µM) | < 0.031 µg/mL | 0.063 µg/mL (≈ 0.182 µM) | < 0.031 µg/mL | < 0.031 µg/mL | < 0.031 µg/mL | < 0.031 µg/mL | < 0.031 µg/mL | 0.5 µg/mL (≈ 1.45 µM) | Clc1ccc(C2(Cn3ccnc3)OCc3ccccc32)c(Cl)c1 (stereo not given) | 7.2 | <0.04 | < 0.02 | 94% | 78% | 
64 µg/mL (≈ 197 µM) | < 0.031 µg/mL | 64 µg/mL (≈ 197 µM) | 64 µg/mL (≈ 197 µM) | < 0.031 µg/mL | < 0.031 µg/mL | 1 µg/mL (≈ 3.08 µM) | 0.125 µg/mL (≈ 0.385 µM) | 0.25 µg/mL (≈ 0.77 µM) | < 0.031 µg/mL | 2 µg/mL (≈ 6.16 µM) | 1 µg/mL (≈ 3.08 µM) | Clc1ccc(C2(Cn3ccnc3)OCCc3ccccc32)cc1 (stereo not given) | 51 | <0.22 | < 0.02 |  |  | 
32 µg/mL (≈ 90.8 µM) | 0.25 µg/mL (≈ 0.709 µM) | 16 µg/mL (≈ 45.4 µM) | 32 µg/mL (≈ 90.8 µM) | 0.063 µg/mL (≈ 0.179 µM) | < 0.031 µg/mL | 1 µg/mL (≈ 2.84 µM) | < 0.031 µg/mL | < 0.031 µg/mL | 0.125 µg/mL (≈ 0.355 µM) | < 0.031 µg/mL | 8 µg/mL (≈ 22.7 µM) | c1ccc(-c2ccc(C3(Cn4ccnc4)OCc4ccccc43)cc2)cc1 (stereo not given) | 7.2 |  | 0.16 |  |  | 
